Screens deposited in PubChem by Sanford-Burnham Center for Chemical Genomics.
SENP8 block-1 = SENP8 protease inhibitors, primary screen, biochemical, luminescence; Sentrin-specific protease 8 (Homo sapiens), Q96LD8; purified SENP8, Z-RLRGG-aminoluciferin cleavage; inhibition, % at 10 µM; 330,000 compounds, 1.2% hits; in the data active = inhibition above about 50%
SENP6 block = SENP6 protease inhibitors, primary screen, biochemical, luminescence, uHTS | 330,000 compounds, 1.8% hits | inhibition, % at 10 µM | Recombinant SENP6 catalytic domain, aminoluciferin luminescence | Sentrin-specific protease 6 (Homo sapiens), Q9GZR1;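 active = inhibition above about 50% at the single tested dose, limit read from the data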;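 note: plate controls were DMSO wells with enzyme for no effect and DMSO wells lacking enzyme for full effect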
Target sequence (Q9GZR1 628-1112 limits assumed): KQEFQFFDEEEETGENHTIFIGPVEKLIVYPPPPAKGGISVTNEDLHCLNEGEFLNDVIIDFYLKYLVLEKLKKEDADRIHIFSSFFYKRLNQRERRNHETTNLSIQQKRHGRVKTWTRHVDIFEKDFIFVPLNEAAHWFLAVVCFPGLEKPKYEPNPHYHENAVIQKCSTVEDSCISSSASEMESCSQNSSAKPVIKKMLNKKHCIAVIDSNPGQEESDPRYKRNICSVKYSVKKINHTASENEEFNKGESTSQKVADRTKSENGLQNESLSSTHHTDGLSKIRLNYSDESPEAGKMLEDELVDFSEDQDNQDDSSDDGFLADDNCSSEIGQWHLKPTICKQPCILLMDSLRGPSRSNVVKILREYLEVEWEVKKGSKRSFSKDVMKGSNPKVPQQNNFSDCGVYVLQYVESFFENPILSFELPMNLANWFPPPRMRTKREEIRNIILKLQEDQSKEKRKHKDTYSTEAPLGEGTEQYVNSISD
SENP7 inh = SENP7 protease inhibitors, primary screen, biochemical, luminescence, uHTS; Sentrin-specific protease 7 (Homo sapiens), Q9BQF6; recombinant SENP7, Z-RLRGG-aminoluciferin luminescence, 40 min; inhibition, % at 5 µM; 330,000 compounds, 1.5% hits;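 active = inhibition above about 50% at the single test dose, limit read from the data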;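 note: plate controls were DMSO with enzyme for no effect and no enzyme buffer wells for full effect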
SENP8 block-2 = human SENP8 protease inhibitors, primary screen, biochemical, fluorescence, Nedd8 protein substrate, uHTS; recombinant SENP8; 360,000 compounds, 0.64% hits; inhibition, % at 20 µM; Sentrin-specific protease 8 (Homo sapiens), Q96LD8; in the data active = inhibition mostly above about 40%, no sharp cut-off; inactive = mostly below about 27%
SENP1 FRET inh = human SENP1 catalytic domain inhibitors, primary screen, biochemical, FRET, uHTS; Sentrin-specific protease 1 (Homo sapiens), Q9P0U3; recombinant SENP1 catalytic domain, CyPet-SUMO1-YPet FRET cleavage; inhibition, % at 10 µM; 360,000 compounds, 0.21% hits;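 active = inhibition at least 30% at 10 µM, raw YFP signal under a set limit, fluorescence ratio 0.5 to 1.5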;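 note: 0% = enzyme with DMSO and 100% = no enzyme wells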
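Test system: human SENP1 catalytic domain; medium: Tris pH 8 buffer plus EDTA, NaCl, BME, BSA, NP40, catalase; incubation: 50 min reaction at room temperature; technique: FRET, CFP and YFP emission; controls: no-enzyme low control and enzyme-plus-DMSO high control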
Starred values were filed as active, the others as inactive. Hits are enriched below; roughly 2.5% of the tested compounds scored in any of these assays.

Screening O=C(Oc1ccc[nH]c1=O)c1cc([N+](=O)[O-])cc([N+](=O)[O-])c1 returned SENP8 block-1 66*, SENP6 block 88*, SENP7 inh 43, SENP8 block-2 32 and SENP1 FRET inh 3.
Screening CN1CCC/C1=C/C=C1\SC(=S)NC1=O returned SENP8 block-2 82* and SENP1 FRET inh 4.
Screening CCN(C(=O)C(C)N1C(=O)/C(=C/c2ccco2)SC1=S)C1CCS(=O)(=O)C1 (centres undefined) returned SENP8 block-1 11, SENP6 block 14, SENP7 inh 1, SENP8 block-2 48* and SENP1 FRET inh -8.
Screening O=C(NC(=S)NNC(=O)c1cc2ccccc2cc1O)c1ccco1 returned SENP8 block-1 61*, SENP6 block 15, SENP7 inh 45, SENP8 block-2 8 and SENP1 FRET inh -1.
`CC(=O)Nc1n[nH]c(=S)s1` gave SENP8 block-2 1 and SENP1 FRET inh 0.
Screening Cc1ccc2nc(-c3ccc(Cl)cc3)c(Cc3ccccn3)n2c1 returned SENP8 block-2 -382 and SENP1 FRET inh -15.
COc1ccccc1OCc1nc2ccccc2n1C was read as SENP8 block-1 -2, SENP6 block 15, SENP7 inh 9, SENP8 block-2 14 and SENP1 FRET inh -5.
For Cc1nn(-c2ccccc2)c(Cl)c1/C=C/C(=O)c1ccccc1 the results were SENP8 block-1 -14, SENP6 block -3, SENP7 inh 4, SENP8 block-2 42* and SENP1 FRET inh 7.
CCc1ccc(S(=O)(=O)/N=C2\C=C(NS(=O)(=O)c3ccccc3)C(=O)c3ccccc32)cc1 was read as SENP8 block-1 3, SENP6 block 5, SENP7 inh 16, SENP8 block-2 70* and SENP1 FRET inh 1.
NC(=O)c1ccc(-c2ccc(N3C(c4ccsc4)=Cc4ccc(F)cc4C3CC(=O)c3ccco3)cc2)cc1 (centres undefined) was read as SENP8 block-2 -180 and SENP1 FRET inh -2.
Screening Cc1coc2c1C(=O)C(=O)c1c-2ccc2c1CCCC2(C)C returned SENP8 block-1 -4, SENP6 block 45, SENP7 inh 7, SENP8 block-2 61* and SENP1 FRET inh 4.
N=C(N)c1ccc(/C=C/c2ccc(C(=N)N)cc2O)cc1 was read as SENP8 block-1 -4, SENP6 block 0, SENP7 inh 3, SENP8 block-2 -440 and SENP1 FRET inh 55*.
For COc1ccc(C(=O)O/N=C(\N)c2ccc(Br)cc2)cc1 the results were SENP8 block-1 -1, SENP6 block 26, SENP7 inh 26, SENP8 block-2 14 and SENP1 FRET inh 4.
C/C(=N\Nc1ccc(C#N)cc1[N+](=O)[O-])c1ccc(O)cc1 was read as SENP8 block-1 0, SENP6 block -18, SENP7 inh -3, SENP8 block-2 44* and SENP1 FRET inh 3.
Screening CC1(C)CC(=O)C=C(c2ccc(-c3cnn(Cc4ccccc4)c3)cc2)C1=O returned SENP8 block-2 4 and SENP1 FRET inh 16.
S=C(Nc1cccc2ccccc12)Nc1cccc2ccccc12 was read as SENP8 block-2 inactive and SENP1 FRET inh -26.
For COc1cc(C(=O)Nc2sc3c(c2C(=O)O)CCC3)cc(OC)c1OC the results were SENP8 block-1 -1, SENP6 block 22, SENP7 inh 8, SENP8 block-2 -198 and SENP1 FRET inh -7.
Screening C[C@]12CC[C@@H]3c4cc(O)c(O)cc4CC[C@H]3[C@@H]1CC[C@@H]2O returned SENP8 block-1 -4, SENP6 block 1, SENP7 inh 11, SENP8 block-2 41* and SENP1 FRET inh 1.
For CCOC(=O)N1CCN(C2CCCN(C(=O)c3ccccc3N(C)C)C2)CC1 (centres undefined) the results were SENP8 block-1 9, SENP6 block -14, SENP7 inh 3, SENP8 block-2 -21 and SENP1 FRET inh 0.
`Oc1ccc(-c2csc(Nc3ncccn3)n2)cc1` gave SENP8 block-1 56*, SENP6 block 37, SENP7 inh 72*, SENP8 block-2 10 and SENP1 FRET inh 2.
`Cc1ccc(F)c(NC(=O)/C(C#N)=C(\O)c2ccc(C(C)(C)C)cc2)c1` gave SENP8 block-1 53*, SENP6 block 22, SENP7 inh 5, SENP8 block-2 13 and SENP1 FRET inh 1.
`C[C@]12c3[nH]c4ccccc4c3CCN1C(=O)C(CC(=O)NCCCn1ccnc1)C[C@@H]2C(=O)N1CCCCC1` (some centres undefined) gave SENP8 block-1 -12, SENP6 block -7, SENP7 inh -4, SENP8 block-2 11 and SENP1 FRET inh 2.
`O=C(CC1Nc2ccccc2NC1=O)c1ccccc1` (centres undefined) gave SENP8 block-1 59*, SENP6 block 72* and SENP7 inh 20.
O=C(Nc1ccc2c(c1)OCCO2)C1C(c2ccccc2)=Nc2ccccc2N1C(=O)c1cccnc1 (centres undefined) was read as SENP8 block-2 -96 and SENP1 FRET inh 4.
C[C@@H]1CN(S(=O)C(C)(C)C)[C@@H](CCO)/C1=C\c1ccccc1 (some centres undefined) was read as SENP8 block-2 4 and SENP1 FRET inh 1.
Screening CCCc1nc2c(=O)n(C)c(=O)nc-2n(C)n1 returned SENP8 block-2 120* and SENP1 FRET inh 34*.
`CC(/C=C1\SC(=S)N(NC(=O)c2ccc(C)cc2)C1=O)=C\c1ccccc1` gave SENP8 block-1 -2, SENP6 block -4, SENP7 inh -1, SENP8 block-2 40* and SENP1 FRET inh -4.
For CCCCN1C(=O)C(=O)c2cc(Cl)ccc21 the results were SENP8 block-1 10, SENP6 block 0, SENP7 inh 7, SENP8 block-2 -41 and SENP1 FRET inh -3.
`Cc1ccc(N=Nc2c(=O)[nH]n3c(C)cc(C)nc23)cc1` gave SENP8 block-1 -10, SENP6 block -15, SENP7 inh -10, SENP8 block-2 49* and SENP1 FRET inh 5.
Screening Cc1oc2ccc(OCc3c(F)cccc3Cl)cc2c1C(=O)O returned SENP8 block-1 -8, SENP6 block -18, SENP7 inh -10, SENP8 block-2 7 and SENP1 FRET inh -1.
N#C/C(=C\c1c(Oc2ccccc2F)nc2ccccn2c1=O)C(=O)NC1CCS(=O)(=O)C1 (centres undefined) was read as SENP8 block-1 3, SENP6 block -5, SENP7 inh -3, SENP8 block-2 -312 and SENP1 FRET inh -27.
